Measurements as given in ChEMBL document CHEMBL1933063, “Investigation of chalcones and benzochalcones as inhibitors of breast cancer resistance protein” (Bioorg Med Chem, 2012).

Key:
[1] = target: T1, Broad substrate specificity ATP-binding cassette transporter ABCG2 (Homo sapiens, UniProt Q9UNQ0); experiment: Inhibition of BCRP in human MCF7/MX cells assessed as Hoechst 33342 accumulation preincubated for 30 mins by Fluorometry; type: cell-based
T1 sequence (Q9UNQ0 whole entry): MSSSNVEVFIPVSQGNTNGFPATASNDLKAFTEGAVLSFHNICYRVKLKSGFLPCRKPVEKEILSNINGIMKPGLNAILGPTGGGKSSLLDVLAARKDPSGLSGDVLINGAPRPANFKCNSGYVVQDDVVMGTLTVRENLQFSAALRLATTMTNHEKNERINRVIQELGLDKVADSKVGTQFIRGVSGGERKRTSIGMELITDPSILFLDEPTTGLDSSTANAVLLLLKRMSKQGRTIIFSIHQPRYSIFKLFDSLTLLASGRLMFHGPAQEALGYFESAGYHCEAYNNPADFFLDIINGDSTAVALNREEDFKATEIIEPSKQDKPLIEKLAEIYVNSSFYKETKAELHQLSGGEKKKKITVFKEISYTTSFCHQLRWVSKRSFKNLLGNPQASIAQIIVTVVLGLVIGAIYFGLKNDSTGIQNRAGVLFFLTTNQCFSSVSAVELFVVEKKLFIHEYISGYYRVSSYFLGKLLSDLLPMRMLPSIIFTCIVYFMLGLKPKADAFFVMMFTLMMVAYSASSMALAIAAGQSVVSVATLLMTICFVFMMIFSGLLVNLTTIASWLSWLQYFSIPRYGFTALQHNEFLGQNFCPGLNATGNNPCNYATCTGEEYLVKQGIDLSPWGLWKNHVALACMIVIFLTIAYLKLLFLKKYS
Summary of the method: (§1)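 Cells washed three times in Krebs-HEPES buffer, about 20,000 per well, preincubated with test compound at varied concentrations for 30 min at 37 °C, 5% CO2. Hoechst 33342 then added (final 1 µM). Fluorescence (ex 355, em 460 nm) read every 60 s up to 120 min at 37 °C. KHB background subtracted, 100–109 min mean plotted, four-parameter logistic fit; ≥3 independent experiments.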

[2] = target: T1, Broad substrate specificity ATP-binding cassette transporter ABCG2; experiment: Inhibition of human BCRP expressed in MDCK2 cells assessed as Hoechst 33342 accumulation preincubated for 30 mins by fluorimetry; type: cell-based, MDCK-II; summary of the method: as §1
[3] = target: Multidrug resistance-associated protein 1 (Homo sapiens, UniProt P33527); experiment: Inhibition of MRP1 overexpressed in human 2008 MRP1 cells assessed as calcein AM accumulation at 10 uM by fluorimetry; type: cell-based; conditions: human, 2008, 10 µM
Chain of Multidrug resistance-associated protein 1 (P33527 whole entry): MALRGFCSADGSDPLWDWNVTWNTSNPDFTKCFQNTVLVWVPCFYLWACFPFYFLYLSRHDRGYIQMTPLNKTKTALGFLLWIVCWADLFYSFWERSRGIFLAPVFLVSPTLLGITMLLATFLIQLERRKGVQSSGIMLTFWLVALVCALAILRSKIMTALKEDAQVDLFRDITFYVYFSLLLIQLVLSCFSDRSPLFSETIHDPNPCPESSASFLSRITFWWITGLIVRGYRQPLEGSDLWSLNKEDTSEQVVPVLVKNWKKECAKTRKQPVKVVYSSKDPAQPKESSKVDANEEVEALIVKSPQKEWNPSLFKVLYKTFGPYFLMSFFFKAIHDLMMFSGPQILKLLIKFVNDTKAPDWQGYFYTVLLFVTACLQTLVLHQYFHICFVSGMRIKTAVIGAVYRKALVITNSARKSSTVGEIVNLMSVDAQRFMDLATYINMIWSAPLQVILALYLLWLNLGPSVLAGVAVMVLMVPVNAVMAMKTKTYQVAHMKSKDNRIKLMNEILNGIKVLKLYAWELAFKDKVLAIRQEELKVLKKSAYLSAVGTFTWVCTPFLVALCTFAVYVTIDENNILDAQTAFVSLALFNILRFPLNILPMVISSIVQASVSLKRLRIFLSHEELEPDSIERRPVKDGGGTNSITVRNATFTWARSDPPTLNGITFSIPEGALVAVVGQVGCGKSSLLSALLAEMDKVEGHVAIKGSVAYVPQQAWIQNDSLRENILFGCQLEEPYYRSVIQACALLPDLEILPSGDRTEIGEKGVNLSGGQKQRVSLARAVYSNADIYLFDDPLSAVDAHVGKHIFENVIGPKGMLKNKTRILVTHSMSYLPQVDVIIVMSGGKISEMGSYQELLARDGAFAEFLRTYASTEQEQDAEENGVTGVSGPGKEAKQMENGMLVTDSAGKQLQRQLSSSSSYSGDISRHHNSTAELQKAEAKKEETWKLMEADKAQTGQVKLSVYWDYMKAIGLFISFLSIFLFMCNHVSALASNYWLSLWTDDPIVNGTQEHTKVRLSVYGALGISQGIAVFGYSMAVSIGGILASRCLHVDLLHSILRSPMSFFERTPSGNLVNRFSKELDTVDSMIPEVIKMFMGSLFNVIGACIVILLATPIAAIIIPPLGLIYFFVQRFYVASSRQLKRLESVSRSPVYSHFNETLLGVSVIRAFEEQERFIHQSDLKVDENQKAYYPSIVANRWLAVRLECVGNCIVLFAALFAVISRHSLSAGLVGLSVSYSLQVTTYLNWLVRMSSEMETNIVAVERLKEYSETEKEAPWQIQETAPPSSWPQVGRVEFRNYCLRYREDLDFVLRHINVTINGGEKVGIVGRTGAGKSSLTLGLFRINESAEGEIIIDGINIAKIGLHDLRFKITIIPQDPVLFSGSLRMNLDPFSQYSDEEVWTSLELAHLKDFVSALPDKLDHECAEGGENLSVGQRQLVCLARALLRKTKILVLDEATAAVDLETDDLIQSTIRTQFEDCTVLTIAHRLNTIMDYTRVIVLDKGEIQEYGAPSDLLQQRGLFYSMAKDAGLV
Summary of the method: (§2)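 Calcein AM accumulation in A2780adr (P-gp) or 2008 MRP1 cells. Cells washed in Krebs-HEPES buffer, about 30,000 per well, preincubated 30 min with compound at 10 µM final. Calcein AM then added. Fluorescence (ex 485, em 520 nm) read every 60 s up to 90 min at 37 °C. Expressed as percent of vehicle control; n = 3.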

[4] = target: ATP-dependent translocase ABCB1 (Homo sapiens, UniProt P08183); experiment: Inhibition of MDR1 in human A2780adr cells assessed as calcein AM accumulation at 10 uM by fluorimetry; type: cell-based; conditions: a2780 adr; summary of the method: as §2
Chain of ATP-dependent translocase ABCB1 (P08183 whole entry): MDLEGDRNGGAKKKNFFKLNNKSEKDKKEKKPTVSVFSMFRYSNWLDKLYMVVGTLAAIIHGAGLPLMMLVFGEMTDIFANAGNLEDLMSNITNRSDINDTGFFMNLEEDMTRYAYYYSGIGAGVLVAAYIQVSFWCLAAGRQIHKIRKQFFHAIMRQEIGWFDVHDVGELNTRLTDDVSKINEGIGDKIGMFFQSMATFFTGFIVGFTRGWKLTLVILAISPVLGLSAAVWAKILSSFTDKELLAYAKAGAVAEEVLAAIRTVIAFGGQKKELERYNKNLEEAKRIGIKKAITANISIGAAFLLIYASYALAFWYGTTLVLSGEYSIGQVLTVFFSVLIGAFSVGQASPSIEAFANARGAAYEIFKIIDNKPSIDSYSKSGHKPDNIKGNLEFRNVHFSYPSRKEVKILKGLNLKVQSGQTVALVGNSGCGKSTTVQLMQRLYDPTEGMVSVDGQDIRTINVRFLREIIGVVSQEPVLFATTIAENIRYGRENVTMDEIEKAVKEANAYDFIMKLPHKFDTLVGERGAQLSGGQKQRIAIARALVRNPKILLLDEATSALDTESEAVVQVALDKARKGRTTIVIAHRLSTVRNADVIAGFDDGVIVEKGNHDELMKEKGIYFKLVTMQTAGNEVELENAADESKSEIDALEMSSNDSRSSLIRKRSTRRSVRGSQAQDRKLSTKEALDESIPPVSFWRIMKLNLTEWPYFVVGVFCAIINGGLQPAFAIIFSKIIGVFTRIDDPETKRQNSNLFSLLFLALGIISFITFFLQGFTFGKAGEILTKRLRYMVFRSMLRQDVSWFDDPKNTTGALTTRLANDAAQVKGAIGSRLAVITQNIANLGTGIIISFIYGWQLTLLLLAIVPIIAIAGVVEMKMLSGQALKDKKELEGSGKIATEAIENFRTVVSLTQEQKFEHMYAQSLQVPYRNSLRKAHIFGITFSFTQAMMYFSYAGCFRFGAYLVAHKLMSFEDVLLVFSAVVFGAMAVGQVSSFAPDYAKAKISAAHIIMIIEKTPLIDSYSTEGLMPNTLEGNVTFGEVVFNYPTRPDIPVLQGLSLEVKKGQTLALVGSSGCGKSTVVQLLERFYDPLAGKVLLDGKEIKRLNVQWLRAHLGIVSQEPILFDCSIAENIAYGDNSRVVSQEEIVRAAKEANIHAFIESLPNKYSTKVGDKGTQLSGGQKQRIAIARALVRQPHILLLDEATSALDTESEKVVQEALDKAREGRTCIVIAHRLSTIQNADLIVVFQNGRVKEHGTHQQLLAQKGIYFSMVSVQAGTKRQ

COc1ccc(/C=C/C(=O)c2ccc3ccccc3c2O)cc1OC
IC50 ([1]; read-out: IC50): 2.5 µM | IC50 ([2]; read-out: IC50): 1.95 µM | inhibition (INH) [3]: Not Active | inhibition (INH) [4]: Active

COc1ccc(/C=C/C(=O)c2ccccc2)cc1OC
IC50 ([1]; mcf7/mx): Not Active | IC50 ([2]; mdck-ii): Not Active | inhibition (INH) [3]: Not Active | inhibition (INH) [4]: Active

O=C(/C=C/c1ccc(Cl)cc1)c1ccc(O)cc1O
IC50 ([1]; read-out: IC50): 6.07 µM | IC50 ([2]; read-out: IC50): 6.37 µM | inhibition (INH) [3]: Not Active | inhibition (INH) [4]: Active

COc1ccc(/C=C/C(=O)c2ccc(OC)c(OC)c2)cc1OC
IC50 ([1]; read-out: IC50): 3.28 µM | IC50 ([2]; read-out: IC50): 3.8 µM | inhibition (INH) [3]: Not Active | inhibition (INH) [4]: Active

O=C(/C=C/c1ccccc1Cl)c1ccccc1
IC50 ([1]; mcf7/mx): Not Active | IC50 ([2]; mdck-ii): Not Active | inhibition (INH) [3]: Not Active | inhibition (INH) [4]: Active

COc1ccc(C(=O)/C=C/c2ccc(Cl)c(Cl)c2)c(O)c1
IC50 ([1]; mcf7/mx): Not Active | IC50 ([2]; mdck-ii): Not Active | inhibition (INH) [3]: Not Active | inhibition (INH) [4]: Active

O=C(/C=C/c1ccccc1)c1ccccc1O [2'-HYDROXYCHALCONE]
IC50 ([1]; mcf7/mx): Not Active | IC50 ([2]; mdck-ii): Not Active | inhibition (INH) [3]: Not Active | inhibition (INH) [4]: Active

O=C(/C=C/c1ccc(Cl)c(Cl)c1)c1c(O)ccc2ccccc12
IC50 ([1]; read-out: IC50): 8.78 µM | IC50 ([2]; read-out: IC50): 7.26 µM | inhibition (INH) [3]: Not Active | inhibition (INH) [4]: Active

COc1ccc(/C=C/C(=O)c2ccc(OC)cc2OC)cc1 [METOCHALCONE]
IC50 ([1]; read-out: IC50): 2.34 µM | IC50 ([2]; read-out: IC50): 1.91 µM | inhibition (INH) [3]: Not Active | inhibition (INH) [4]: Active

COc1cccc(/C=C/C(=O)c2ccc3ccccc3c2O)c1
IC50 ([1]; read-out: IC50): 11.9 µM | IC50 ([2]; read-out: IC50): 5.68 µM | inhibition (INH) [3]: Not Active | inhibition (INH) [4]: Active

O=C(/C=C/c1ccccc1Cl)c1c(O)ccc2ccccc12
IC50 ([1]; read-out: IC50): 5.21 µM | IC50 ([2]; read-out: IC50): 5.58 µM | inhibition (INH) [3]: Not Active | inhibition (INH) [4]: Active

O=C(/C=C/c1ccccc1Cl)c1ccc2ccccc2c1O
IC50 ([1]; mcf7/mx): Not Active | IC50 ([2]; mdck-ii): Not Active | inhibition (INH) [3]: Not Active | inhibition (INH) [4]: Active

COc1ccc(C(=O)/C=C/c2ccc(Cl)cc2)cc1OC
IC50 ([1]; read-out: IC50): 2.72 µM | IC50 ([2]; read-out: IC50): 1.73 µM | inhibition (INH) [3]: Not Active | inhibition (INH) [4]: Active

COc1ccc(/C=C/C(=O)c2ccc(OC)cc2O)cc1
IC50 ([1]; read-out: IC50): 4.2 µM | IC50 ([2]; read-out: IC50): 2.2 µM | inhibition (INH) [3]: Not Active | inhibition (INH) [4]: Active

COc1ccc(/C=C/C(=O)c2ccc3ccccc3c2O)cc1
IC50 ([1]; read-out: IC50): 16.9 µM | IC50 ([2]; read-out: IC50): 9.83 µM | inhibition (INH) [3]: Not Active | inhibition (INH) [4]: Active

O=C(/C=C/c1ccccc1Cl)c1ccc(O)cc1O
IC50 ([1]; read-out: IC50): 3.21 µM | IC50 ([2]; read-out: IC50): 3.28 µM | inhibition (INH) [3]: Not Active | inhibition (INH) [4]: Active

O=C(/C=C/c1ccc(Cl)c(Cl)c1)c1ccc2ccccc2c1O
IC50 ([1]; read-out: IC50): 26.1 µM | IC50 ([2]; read-out: IC50): 22.4 µM | inhibition (INH) [3]: Not Active | inhibition (INH) [4]: Active

COc1ccc(/C=C/C(=O)c2ccc(O)cc2O)cc1OC
IC50 ([1]; read-out: IC50): 0.93 µM | IC50 ([2]; read-out: IC50): 0.85 µM | inhibition (INH) [3]: Not Active | inhibition (INH) [4]: Active

O=C(/C=C/c1ccccc1)c1ccc2ccccc2c1O
IC50 ([1]; read-out: IC50): 24.3 µM | IC50 ([2]; read-out: IC50): 9.23 µM | inhibition (INH) [3]: Not Active | inhibition (INH) [4]: Active

COc1cc(OO)ccc1C(=O)/C=C/c1ccc(Cl)c(Cl)c1
IC50 ([1]; mcf7/mx): Not Active | IC50 ([2]; mdck-ii): Not Active | inhibition (INH) [3]: Not Active | inhibition (INH) [4]: Active

COc1cccc(/C=C/C(=O)c2ccc(OC)cc2O)c1
IC50 ([1]; read-out: IC50): 3.15 µM | IC50 ([2]; read-out: IC50): 1.47 µM | inhibition (INH) [3]: Not Active | inhibition (INH) [4]: Active

O=C(/C=C/c1ccc(Cl)cc1)c1c(O)ccc2ccccc12
IC50 ([1]; mcf7/mx): Not Active | IC50 ([2]; mdck-ii): Not Active | inhibition (INH) [3]: Not Active | inhibition (INH) [4]: Active

COc1ccc(C(=O)/C=C/c2ccccc2Cl)cc1OC
IC50 ([1]; read-out: IC50): 11 µM | IC50 ([2]; read-out: IC50): 7.8 µM | inhibition (INH) [3]: Not Active | inhibition (INH) [4]: Active

COc1ccc(C(=O)/C=C/c2ccccc2)c(O)c1
IC50 ([1]; read-out: IC50): 31 µM | IC50 ([2]; read-out: IC50): 30.9 µM | inhibition (INH) [3]: Not Active | inhibition (INH) [4]: Active

O=C(/C=C/c1ccccc1)c1c(O)ccc2ccccc12
IC50 ([1]; read-out: IC50): 2.77 µM | IC50 ([2]; read-out: IC50): 2.58 µM | inhibition (INH) [3]: Not Active | inhibition (INH) [4]: Active

COc1ccc(/C=C/C(=O)c2c(O)ccc3ccccc23)cc1
IC50 ([1]; read-out: IC50): 3.81 µM | IC50 ([2]; read-out: IC50): 2.89 µM | inhibition (INH) [3]: Not Active | inhibition (INH) [4]: Active

COc1ccc(/C=C/C(=O)c2ccccc2O)cc1OC
IC50 ([1]; read-out: IC50): 5.07 µM | IC50 ([2]; read-out: IC50): 4.97 µM | inhibition (INH) [3]: Not Active | inhibition (INH) [4]: Active

COc1ccc(/C=C/C(=O)c2ccc(O)cc2O)cc1
IC50 ([1]; read-out: IC50): 33.3 µM | IC50 ([2]; read-out: IC50): 12 µM | inhibition (INH) [3]: Not Active | inhibition (INH) [4]: Active

COc1ccc(C(=O)/C=C/c2ccc(Cl)cc2)c(O)c1
IC50 ([1]; read-out: IC50): 13.5 µM | IC50 ([2]; read-out: IC50): 10.7 µM | inhibition (INH) [3]: Not Active | inhibition (INH) [4]: Active

COc1ccc(C(=O)/C=C/c2ccccc2Cl)c(O)c1
IC50 ([1]; read-out: IC50): 6.85 µM | IC50 ([2]; read-out: IC50): 3.32 µM | inhibition (INH) [3]: Not Active | inhibition (INH) [4]: Active

O=C(/C=C/c1ccc(Cl)cc1)c1ccc2ccccc2c1O
IC50 ([1]; mcf7/mx): Not Active | IC50 ([2]; mdck-ii): Not Active | inhibition (INH) [3]: Not Active | inhibition (INH) [4]: Active

COc1ccc(/C=C/C(=O)c2c(O)cc(OC)cc2OC)cc1 [FLAVOKAWAIN A]
IC50 ([1]; read-out: IC50): 5.83 µM | IC50 ([2]; read-out: IC50): 3 µM | inhibition (INH) [3]: Not Active | inhibition (INH) [4]: Active

COc1ccc(C(=O)/C=C/c2ccccc2Cl)c(OC)c1
IC50 ([1]; read-out: IC50): 3.13 µM | IC50 ([2]; read-out: IC50): 2.63 µM | inhibition (INH) [3]: Not Active | inhibition (INH) [4]: Active

COc1cccc(/C=C/C(=O)c2ccc(O)cc2O)c1
IC50 ([1]; read-out: IC50): 2.8 µM | IC50 ([2]; read-out: IC50): 1.94 µM | inhibition (INH) [3]: Not Active | inhibition (INH) [4]: Active

COc1ccc(C(=O)/C=C/c2ccc(Cl)cc2)c(OC)c1
IC50 ([1]; read-out: IC50): 3.09 µM | IC50 ([2]; read-out: IC50): 1.13 µM | inhibition (INH) [3]: Not Active | inhibition (INH) [4]: Active
